Assay results from different studies.
Protocols differ between the studies behind these lines.
Target: Tyrosine-protein kinase receptor TYRO3 (TYRO3, Homo sapiens, UniProt Q06418)
One construct used (Q06418 41-890): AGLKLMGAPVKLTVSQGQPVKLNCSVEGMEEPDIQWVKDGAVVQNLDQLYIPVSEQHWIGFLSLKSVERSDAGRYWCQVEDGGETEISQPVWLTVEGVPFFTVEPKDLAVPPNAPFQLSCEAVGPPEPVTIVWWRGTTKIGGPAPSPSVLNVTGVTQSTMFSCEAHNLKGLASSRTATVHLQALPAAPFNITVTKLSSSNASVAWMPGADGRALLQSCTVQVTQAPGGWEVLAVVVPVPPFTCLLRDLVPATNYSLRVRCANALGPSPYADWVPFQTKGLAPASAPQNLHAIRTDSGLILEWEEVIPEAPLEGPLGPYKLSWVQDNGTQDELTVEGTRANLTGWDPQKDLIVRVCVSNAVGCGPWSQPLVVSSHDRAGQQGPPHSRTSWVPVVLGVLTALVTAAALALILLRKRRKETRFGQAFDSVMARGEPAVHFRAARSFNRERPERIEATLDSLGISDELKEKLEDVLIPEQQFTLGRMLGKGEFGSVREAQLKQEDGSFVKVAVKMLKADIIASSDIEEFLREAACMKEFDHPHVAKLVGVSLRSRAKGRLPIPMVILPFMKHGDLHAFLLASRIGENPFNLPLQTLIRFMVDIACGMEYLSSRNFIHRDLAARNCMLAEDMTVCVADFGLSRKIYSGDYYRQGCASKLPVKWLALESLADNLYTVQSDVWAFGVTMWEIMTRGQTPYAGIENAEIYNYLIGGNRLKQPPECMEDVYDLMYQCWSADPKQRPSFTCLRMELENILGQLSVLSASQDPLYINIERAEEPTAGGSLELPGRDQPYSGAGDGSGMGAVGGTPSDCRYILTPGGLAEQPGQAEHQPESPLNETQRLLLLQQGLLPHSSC

Structure (SMILES) | observed | mode | technique | tested at | endpoint | value
N#CC1(c2ccccn2)CCN(Cc2cc(C(=O)O)c(=O)n3ccccc23)CC1 | cell-free assay |  | competition with immobilised ligand | 1 µM | remaining binding | 98%
Cn1cc(-c2cc(F)cc(N3CCn4c(cc5c4CCCC5)C3=O)c2CO)cc(Nc2ccc(N3CCN(C4COC4)CC3)cn2)c1=O | enzyme activity | inhibitor |  | 0.1 µM | inhibition | 17%
Cc1nn(C)cc1-c1nc2c(N3CCN(Cc4ccc(Cl)cc4)CC3)c(Cl)cnc2[nH]1 | binding |  | competition with immobilised ligand | 1 µM | remaining binding | 73%
C#Cc1n[nH]c2c(-c3cn([C@@H](C)c4ccccc4)c(=O)[nH]c3=O)cc(F)cc12 | enzyme activity | inhibitor |  | 0.1 µM | inhibition | 47.7%
Cn1cncc1[C@@](O)(COc1ccc(C#N)cc1-c1ccc(OC(F)(F)F)cc1)c1ccc(C#N)cc1 | cell-free assay |  | competition with immobilised ligand | 1 µM | remaining binding | 100%
O=c1[nH]c2ccccc2n1C1CCN(Cc2ccc(-c3[nH]c4cc5ncnc5cc4nc3-c3ccccc3)cc2)CC1 | cell-free assay |  |  | 0.5 µM | remaining signal | 103%
C#Cc1n[nH]c2c(-c3cn([C@@H](C)c4ccccn4)c(=O)[nH]c3=O)cc(F)cc12 | enzyme activity | inhibitor |  | 0.1 µM | inhibition | 30.8%
COc1ncccc1-c1cnn2ccc(N3CCN(C(=O)OC(C)C)CC3)nc12 | binding |  | competition with immobilised ligand | 1 µM | remaining binding | 100%
CC(C)(C)c1cc(C=C(C#N)C#N)cc(Br)c1O | enzyme activity | inhibitor |  | 0.5 µM | remaining activity | 110%
Cn1cc(-c2cccc(N3CCc4c(sc5c4CC(C)(C)C5)C3=O)c2CO)cc(Nc2ccncn2)c1=O | enzyme activity | inhibitor |  | 1 µM | inhibition | 4%
